This note sets out measurements from ChEMBL document CHEMBL1123658, “1-(2-pyridinyl)piperazine derivatives with antianaphylactic, antibronchospastic, and mast cell stabilizing activities” (J Med Chem, 1987).

Structures are written as SMILES.

The subject of series [1] is Rattus norvegicus. The series can be described thus: Rat PCA Test(50% inhibition of spot areas)in the female albino rats after (ip) administration in 10% aqueous acacia gum; value ranges from 42-79. The series is classed as functional. The settings on record: read-out: ID50 (the source's name). The gist of the method:
(§1)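 Female albino rats (200–250 g) received intradermal ventral injections of rat anti-egg-albumin antiserum; donors were raised with egg albumin im plus H. pertussis ip, and serum was taken at 12 days. 24 h later, compound was given ip in 10% acacia gum (10 mL/kg), 10 rats/group. Challenge 30 min later was iv 0.3% egg albumin plus 1% Evans blue. Blued areas were measured 30 min after challenge.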

Series [2] in a line: In vivo toxic effect was determined in mouse after oral administration with 10% aqueous acacia gum; value ranges from 1.75-2.99. Format: toxicity, organism-based. The gist of the method:
(§2)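 Female albino mice, 20-30 g. Compound given orally as solution or suspension in 10% aqueous acacia gum, 10 animals per dose. Deaths recorded over 7 days.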

In series [3] the test system is Rattus norvegicus. The series can be described thus: Inhibition of mast cell degranulation was assessed in female albino rats at a dose of 23 umol/kg iv. Format: functional.
Series [4] has as its system Rattus norvegicus. The series can be described thus: Rat PCA Test(50% inhibition of spot areas)in the female albino rats after oral administration in 10% aqueous acacia gum; value ranges from 99-191. The series is classed as functional. The note with it: read-out: ID50 (the source's name). The gist of the method:
(§3)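 Female rats (200-250 g) were passively sensitized by ventral intradermal anti-egg-albumin antiserum. This was raised in rats by intramuscular 1% egg albumin plus ip H. pertussis vaccine, with serum taken at 12 days. After 24 h, groups of 10 were dosed orally with compound or vehicle (10 mL/kg). At 60 min, iv challenge used 0.3% egg albumin with 1% Evans blue. Blued areas were measured after 30 min.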

The test system of the next series is Cavia porcellus. The series can be described thus: Antibronchospatic activity determined by histamine stimulated bronchospasm inhibition in guinea pigs after(i.v.) administration. Format: functional, Bronchiole. The gist of the method: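 Guinea pigs, Konzett–Rössler preparation. Bronchospasm was induced with histamine. Compound was given iv (1 mL/kg) 1 min before the agonist, dissolved in saline or saline with slight excess HCl or CH3SO3H (pH 3.5–4). Three doses were tested in duplicate, chosen to give 20–90% inhibition. ID75 was read graphically from log dose–response curves.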

Series [5] can be described thus: In vivo toxic effect was determined in mouse after intraperitoneal administration with 10% aqueous acacia gum; value ranges from 0.30-0.61. Format: toxicity, organism-based. The settings on record: ip. The gist of the method: (§4)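 Female albino mice (20-30 g), 10 animals per dose, dosed intraperitoneally with compound in solution or suspension; compounds tested as salts unless noted. Mortality was recorded over 7 days.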

The nature of series [6]: In vivo toxic effect was determined in mouse after intraperitoneal administration with 10% aqueous acacia gum; value ranges from 0.88-1.56. The note with it: ip. The series is classed as toxicity, organism-based. The gist of the method: as §4
Series [7] relates to Rattus norvegicus. The series can be described thus: Rat PCA Test(50% inhibition of spot areas)in the female albino rats after (ip) administration in 10% aqueous acacia gum; value ranges from 213-612. The series is classed as functional. The note with it: read-out: ID50 (the source's name). The gist of the method: as §1
For series [8], the system named is Rattus norvegicus. The series can be described thus: Rat PCA Test(50% inhibition of spot areas)in the female albino rats after oral administration in 10% aqueous acacia gum. Format: functional. The note with it: read-out: ID50 (the source's name). The gist of the method: as §3
A short description of series [9]: In vivo toxicity in mouse after oral administration with 10% aqueous acacia gum. The series is classed as organism-based. The gist of the method: as §2
For series [10], the system named is Rattus norvegicus. The series can be described thus: Rat PCA Test(50% inhibition of spot areas)in the female albino rats after (ip) administration in 10% aqueous acacia gum; value ranges from 206-307. The series is classed as functional. The note with it: read-out: ID50 (the source's name). The gist of the method:
as §1

Series [11] can be described thus: In vivo toxic effect was determined in mouse after intraperitoneal administration with 10% aqueous acacia gum; value ranges from 3.43-5.07. The series is classed as toxicity, organism-based. The note with it: ip. The gist of the method:
as §4

Series [12] is described as follows: In vivo toxic effect was determined in mouse after oral administration with 10% aqueous acacia gum; value ranges from 1.19-2.07. Format: toxicity, organism-based. The gist of the method:
as §2

Series [13] relates to Rattus norvegicus. The series can be described thus: Rat PCA Test(50% inhibition of spot areas)in the female albino rats after (ip) administration in 10% aqueous acacia gum; value ranges from 66-231. The settings on record: read-out: ID50 (the source's name). Format: functional. The gist of the method: as §1
Series [14] can be described thus: In vivo toxic effect was determined in mouse after intraperitoneal administration with 10% aqueous acacia gum; value ranges from 0.89-1.63. The note with it: ip. Format: toxicity, organism-based. The gist of the method:
as §4

A short description of series [15]: In vivo toxic effect was determined in mouse after intraperitoneal administration with 10% aqueous acacia gum; value ranges from 0.92-1.65. Format: toxicity, organism-based. The settings on record: ip. The gist of the method: as §4
A short description of series [16]: In vivo toxic effect was determined in mouse after oral administration with 10% aqueous acacia gum; value ranges from 0.92-1.78. Format: toxicity, organism-based. The gist of the method: as §2
Series [17] has as its system Rattus norvegicus. The series can be described thus: Rat PCA Test(50% inhibition of spot areas)in the female albino rats after oral administration in 10% aqueous acacia gum; value ranges from 72-115. Format: functional. The note with it: read-out: ID50 (the source's name). The gist of the method: as §3
The subject of series [18] is Rattus norvegicus. The series can be described thus: Rat PCA Test(50% inhibition of spot areas)in the female albino rats after (ip) administration in 10% aqueous acacia gum; value ranges from 11-48. Format: functional. The settings on record: read-out: ID50 (the source's name). The gist of the method: as §1
Series [19] deals with Rattus norvegicus. The series can be described thus: Inhibition of mast cell degranulation was assessed in female albino rats at a dose of 31 umol/kg iv. Format: functional.
Series [20] can be described thus: In vivo toxic effect was determined in mouse after oral administration with 10% aqueous acacia gum; value ranges from 0.53-0.84. The series is classed as toxicity, organism-based.
Series [21] can be described thus: In vivo toxic effect was determined in mouse after intraperitoneal administration with 10% aqueous acacia gum; value ranges from 0.27-0.50. The series is classed as toxicity, organism-based. The settings on record: ip. The gist of the method: as §4
Series [22] can be described thus: In vivo toxic effect was determined in mouse after oral administration with 10% aqueous acacia gum; value ranges from 0.99-1.61. The series is classed as toxicity, organism-based. The gist of the method: as §2
For series [23], the system named is Rattus norvegicus. The series can be described thus: Inhibition of mast cell degranulation was assessed in female albino rats at a dose of 47 umol/kg iv. The series is classed as functional.
For series [24], the system named is Rattus norvegicus. The series can be described thus: Rat PCA Test(50% inhibition of spot areas)in the female albino rats after (ip) administration in 10% aqueous acacia gum; value ranges from 43-53. The series is classed as functional. The note with it: read-out: ID50 (the source's name). The gist of the method: as §1
Series [25] in a line: In vivo toxic effect was determined in mouse after intraperitoneal administration with 10% aqueous acacia gum; value ranges from 0.57-1.04. Format: toxicity, organism-based. The settings on record: ip. The gist of the method: as §4
The subject of series [26] is Rattus norvegicus. The series can be described thus: Inhibition of mast cell degranulation was assessed in female albino rats at a dose of 42 umol/kg iv. The series is classed as functional.
Series [27] is described as follows: In vivo toxic effect was determined in mouse after intraperitoneal administration with 10% aqueous acacia gum; value ranges from 0.50-0.84. The series is classed as toxicity, organism-based. The settings on record: ip. The gist of the method: as §4
Series [28] deals with Rattus norvegicus. The series can be described thus: Rat PCA Test(50% inhibition of spot areas)in the female albino rats after (ip) administration in 10% aqueous acacia gum; value ranges from 14-22. The series is classed as functional. The note with it: read-out: ID50 (the source's name). The gist of the method:
as §1

For orientation: LD50 means the dose at which mortality reaches 50%. For orientation: inhibition in vivo means the share of the control response that was lost under treatment. Higher therefore signals a response far below the control. As to `Cl.Cl.O=C(CCN1CCN(c2ccccn2)CC1)Nc1cccc([N+](=O)[O-])c1`, the ED50 is 58 µmol/kg with Rattus norvegicus [1] and 137 µmol/kg with Rattus norvegicus [4]. In addition, the LD50 in series [2] was found to be 2070 µmol/kg; in [5], 420 µmol/kg. In the series with Rattus norvegicus [3], this molecule yielded an inhibition in vivo at 23 µmol/kg of 87%. The same molecule showed an ID75 in the series on Cavia porcellus of 0.37 µM/kg.
`C=CCOC(=O)CCN1CCN(c2ccccn2)CC1.Cl.Cl`: the LD50 in [6] is 1030 µmol/kg; in series [9], over 8610 µmol/kg. In addition, the figures for the ED50 in the series on Rattus norvegicus [7] and in the series with Rattus norvegicus [8] were 330 µmol/kg and 11.5 µmol/kg, respectively.
Turning to `COC(=O)CCN1CCN(c2ccccn2)CC1.Cl`, the ED50 with Rattus norvegicus [10] is 252 µmol/kg. The LD50 in [11] turned out to be 4020 µmol/kg. This molecule came in with an ID75 in the series with Cavia porcellus of 3.5 µM/kg.
Take `CCC(=O)Nc1ccc(NC(=O)CCN2CCN(c3ccccn3)CC2)cc1.Cl.Cl`: the LD50 is 1530 µmol/kg in [12] and 1050 µmol/kg in series [14]. Besides, the ED50 with Rattus norvegicus [13] came out at 147 µmol/kg. The molecule further showed an ID75 in the series with Cavia porcellus of 0.23 µM/kg.
Take `Nc1ccc(NC(=O)CCN2CCN(c3ccccn3)CC2)cc1`: the LD50 in series [15] was found to be 1110 µmol/kg; in series [16], 1290 µmol/kg. Further, the ED50 in the series with Rattus norvegicus [17] was 91 µmol/kg; with Rattus norvegicus [18], 23 µmol/kg. The same molecule gave an ID75 in the series on Cavia porcellus of 0.02 µM/kg. The molecule also had an inhibition in vivo at 31 µmol/kg in the series on Rattus norvegicus [19] of 84%.
As to `COc1cccc(N2CCN(CCC(=O)Nc3ccccc3N)CC2)n1.Cl.Cl`, the LD50 in [20] came to 670 µmol/kg; in [21], 370 µmol/kg. Moreover, in the series on Cavia porcellus, the ID75 worked out at 108 µM/kg.
Turning to `COc1ccc(NC(=O)CCN2CCN(c3ccccn3)CC2)cc1.Cl.Cl`, the figures for the LD50 in [22] and in series [25] were 1160 µmol/kg and 710 µmol/kg, respectively. In addition, the inhibition in vivo at 47 µmol/kg in the series on Rattus norvegicus [23] was 19%. For the same molecule, the figures for the ED50 with Rattus norvegicus [24] and in the series with Rattus norvegicus [8] were 48 µmol/kg and over 95 µmol/kg, respectively. Besides, the ID75 in the series with Cavia porcellus was found to be 0.24 µM/kg.
Consider `Cc1cc(C)c(C)c(NC(=O)CCN2CCN(c3ccccn3)CC2)c1C.Cl.Cl`, for which the inhibition in vivo at 42 µmol/kg in the series with Rattus norvegicus [26] stood at 2%. This molecule gave a 50% lethal dose (LD50) in series [27] of 570 µmol/kg. The ED50 in the series with Rattus norvegicus [28] came to 18 µmol/kg.
